4 compounds from ChEMBL document CHEMBL2021818, “Novel desosamine-modified 14- and 15-membered macrolides without antibacterial activity” (2012) can be followed below.

Assay type in all cases: functional
One experiment relates to Streptococcus pneumoniae. Description: Antibacterial activity against Streptococcus pneumoniae ATCC […] after 24 hrs at 37 degC by CLSI protocol based microdilution method. An outline of the steps: (§1)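 Macrolide-susceptible strains, broth microdilution MIC per CLSI. Media: Mueller–Hinton broth (MHB) for S. aureus and M. catarrhalis, MHB plus 5% horse serum for streptococci, Haemophilus test medium for H. influenzae. Compounds dissolved in DMF (5 mg/mL stock) and serially twofold diluted in medium over 64 to 0.125 µg/mL. MIC read after 24 h incubation at 37 °C.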

For the next experiment, the system named is Haemophilus influenzae. Description: Antibacterial activity against Haemophilus influenzae ATCC 49247 after 24 hrs at 37 degC by CLSI protocol based microdilution method. As to conditions: ATCC 49247, 24 h. An outline of the steps:
as §1
(In general: Broth dilution looks for growth in wells or tubes with falling amounts of substance.)

The next experiment deals with Moraxella catarrhalis. Kind of experiment: Antibacterial activity against Moraxella catarrhalis ATCC 23246 after 24 hrs at 37 degC by CLSI protocol based microdilution method. As to conditions: ATCC 23246, 24 h. The essentials: as §1
Another experiment relates to Streptococcus pyogenes. Kind of experiment: Antibacterial activity against Streptococcus pyogenes ATCC 700294 after 24 hrs at 37 degC by CLSI protocol based microdilution method. Conditions: ATCC 700294, 24 h. The essentials:
as §1

The test system of the next experiment is Staphylococcus aureus. Kind of experiment: Antibacterial activity against Staphylococcus aureus ATCC 13709 after 24 hrs at 37 degC by CLSI protocol based microdilution method. As to conditions: ATCC 13709, 24 h. An outline of the steps:
as §1

Converted amounts (≈) assume the structure as drawn. Where only a bound is given, the exact number is not on record here.

Take `CCCCCCN1C(=O)O[C@H]2[C@H](O[C@@H]3[C@@H](C)[C@H](O[C@H]4C[C@@](C)(OC)[C@@H](O)[C@H](C)O4)[C@@H](C)C(=O)O[C@H](CC)[C@@](C)(O)[C@H](O)[C@@H](C)N(C)C[C@H](C)C[C@@]3(C)O)O[C@H](C)C[C@@H]21`: the MIC in the experiment with Streptococcus pneumoniae, in the experiment on Haemophilus influenzae, with Moraxella catarrhalis, in the experiment with Streptococcus pyogenes and in the experiment on Staphylococcus aureus was > 64 µg/mL throughout.
For `C=CCN1C(=O)O[C@H]2[C@H](O[C@@H]3[C@@H](C)[C@H](O[C@H]4C[C@@](C)(OC)[C@@H](O)[C@H](C)O4)[C@@H](C)C(=O)O[C@H](CC)[C@@](C)(O)[C@H](O)[C@@H](C)N(C)C[C@H](C)C[C@@]3(C)O)O[C@H](C)C[C@@H]21`, the MIC with Streptococcus pneumoniae, with Haemophilus influenzae, against Moraxella catarrhalis, in the experiment on Streptococcus pyogenes and in the experiment with Staphylococcus aureus was > 64 µg/mL in each case.
As for `CC[C@H]1OC(=O)[C@H](C)[C@@H](O[C@H]2C[C@@](C)(OC)[C@@H](O)[C@H](C)O2)[C@H](C)[C@@H](O[C@@H]2O[C@H](C)C[C@H](N(C)C)[C@H]2O)[C@](C)(O)C[C@@H](C)CN(C)[C@H](C)[C@@H](O)[C@]1(C)O` [AZITHROMYCIN], the MIC in the experiment on Streptococcus pneumoniae was < 0.125 µg/mL; in the experiment with Haemophilus influenzae it was 2 µg/mL (≈ 2.67 µM); in the experiment on Moraxella catarrhalis it was < 0.125 µg/mL; with Streptococcus pyogenes, < 0.125 µg/mL; in the experiment on Staphylococcus aureus it was 1 µg/mL (≈ 1.34 µM).
In the case of `CC[C@H]1OC(=O)[C@H](C)[C@@H](O[C@H]2C[C@@](C)(OC)[C@@H](O)[C@H](C)O2)[C@H](C)[C@@H](O[C@@H]2O[C@H](C)C[C@H](N(C)C)[C@H]2O)[C@](C)(OC)C[C@@H](C)C(=O)[C@H](C)[C@@H](O)[C@]1(C)O` [CLARITHROMYCIN], the MIC is < 0.125 µg/mL with Streptococcus pneumoniae; 8 µg/mL (≈ 10.7 µM) in the experiment on Haemophilus influenzae; < 0.125 µg/mL against Moraxella catarrhalis; < 0.125 µg/mL against Streptococcus pyogenes; 0.25 µg/mL (≈ 0.334 µM) in the experiment with Staphylococcus aureus.
